In the EternaBench riboswitch data:

Tested on: MS2 coat protein
Assay: apparent Kd, MS2 coat protein; higher = weaker binding; RNA-MaP array; FMN 200 µM where present
Summary of the method: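 Stalled E. coli RNA polymerase transcribed each design on Illumina sequencing-chip clusters. The clusters were titrated with SNAP-549-labelled MS2 coat protein, starting at 0.7 or 1.5 nM and doubling up to 3 µM, first without ligand and then with constant ligand, in 100 mM Tris-HCl pH 7.5, 80 mM KCl, 4 mM MgCl2, BSA, DTT, yeast tRNA and Tween-20. Green signal was normalised to red-channel RNA signal and to the control-cluster median Fmax. The apparent Kd is the median of filtered binding-curve fits made for each cluster.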

[1] = designed as: OFF switch for flavin mononucleotide, no ligand
[2] = ligand present: flavin mononucleotide, designed as: OFF switch for flavin mononucleotide
[3] = designed as: ON switch for flavin mononucleotide, no ligand
[4] = ligand present: flavin mononucleotide, designed as: ON switch for flavin mononucleotide

Sequence	apparent Kd [1]	apparent Kd [2]	apparent Kd [3]	apparent Kd [4]
CGUGACUCAGGAUAUCUAUAAUAUCACAUGAGGAUCACCCAUGUCCAGCAAUAGCUGGAGGGAGAAGGGAGUCACG	140 nM	54.9 nM	–	–
ACACAGGGAGGAUAUACAUGAGGAUCACCCAUGUAGAGUGGAUUGGGAUUGCUAUCAAGUAGAAGGCUUUAGUG	56.1 nM	122 nM	–	–
AGCUGUGGCCGAGGAUAUCACGAACCAUGGAAAACCAUGGAAAUUCUACAUGAGGAUCACCCAUGUGAGAAGGCGGUCUCAGCA	18.1 nM	17.2 nM	–	–
ACAUGAUAUGUAGGAUAUCACAACAUGAGUUUUAAUAUUGUUAUUUAGGAUUGAGAAGGACAUUUACAUGAGGAUCACCCAUGU	17.5 nM	14.6 nM	–	–
GUAGCAUGCAGCGAGGAUAUUCAUAUUAAAACAUGAGGAUCACCCAUGUAGGCCAAAAGGCCUUGGGAGAAGGCGCACAUGCUAC	–	–	777 nM	43.2 nM
CCUCCACAUUAGGAUAUCAUCAAACUAUUGUGAUGAGAAGGAAUGACAUGAGGAUCACCCAUGUUAUCGUGAUG	20.9 nM	18.1 nM	–	–
GCAGGGUAUGAGAAGGCAUAAUUUAUCUUACCACAUGUUUACAUGAGGAUCACCCAUGUUUCCUAUGAGGAUAUCAUACCGUGC	12.4 nM	9.98 nM	–	–
GCUAAACAUGAGGAUCACCCAUGUACCGAUCACUAAGGAUAUGGGCGAAUAACGGCUCGGCCAGAAGGUAGAGAUG	–	–	66.9 nM	81.8 nM
AAUAAACUCACAGGAUAUAGCAGAGGUCGCGUGUACUUACAGGCGACUAUGCUAGAAGGGUGACCACAUGAGGAUCACCCAUGU	–	–	746 nM	137 nM
GAAAAACAUGAGGAUCACCCAUGUAGAAAUAUGGGAGGAUAUACAAAGACGAAAGUCAAAGUAGAAGGCCUAAAAG	–	–	125 nM	31 nM
UGUCGGAGCAGAGGAUAUUACAUGAGGAUCACCCAUGUAUCAACCAAUAGCUGGAAACAGCAAUGUAAGAAGGCUGCUCCGACA	7.54 nM	19.8 nM	–	–
GAACUGAAGCAUAGCUUUAGUCGUACAUGAGGAUCACCCAUGUAGGAUAUGGUAGGCUUAGCUUACUAGAAGGAUAGAGUGAUC	140 nM	66.8 nM	–	–
UCCUGGCGAGGAUAUACAAAGUUUUUUACGUUUUGUUACGAACAUGAGGAUCACCCAUGUAGAAGGUGCUGCUG	62.2 nM	58.1 nM	–	–
GUAUUAAAGAUCCAUUUAUUCAACAUGAGGAUCACCCAUGUGCAGGAUAUCGUGUGUUUUAUAUUCGAGAAGGGCAAAUUCAUU	44.6 nM	104 nM	–	–
UGAAAUCAUGUAGGAUAUGCAUGGCGAAGCUACGCAGAAGGACAUGAGGAUCACCCAUGUUAUAGCGUCCGAUAAAGGAUGCAA	135 nM	139 nM	–	–
AGGAGGUUAGGAUAUGCUGCUCGUCACUUGCGUGAUGAGUAGCAGAAGGGACAUGAGGAUCACCCAUGUAAAGA	43.1 nM	27.7 nM	–	–
GUCAGCUCGUGAGGAUAUACAACACUGCUUCGGCAGUGUAUUAAAAUCACAUGAGGAUCACCCAUGUAGAAGGCACGAGCUGAU	5.04 nM	7.7 nM	–	–
AGAAGGCUACAGAAGGGACACACACGGUGGGAGUCAGGAUAUGUAGUGAAAACGUUACAUGAGGAUCACCCAUGUAGACCUUCC	–	–	141 nM	18.4 nM
ACGUAAAUUCGAGGAUAUCGGUGAUAUAAUUUACGAGAAGGCGAUAAUUGUGAUAAACUUAUAGACAUGAGGAUCACCCAUGUA	–	–	42.7 nM	37.9 nM
GGACGUCACAUGAACAUGAGGAUCACCCAUGUAAAUUCUCAUGAGGAUAUGGAACCUAAUUGGUUCCAGAAGGCGUGGACGUCC	–	–	849 nM	489 nM
CGUACACAUGAGGAUCACCCAUGUCAGAUUUGGUCAGGAUAUGGGCGGCAUCCGCUAUUGCCAGAAGGGACUGUUG	–	–	83.1 nM	160 nM

Sequence	apparent Kd [1]	apparent Kd [2]	apparent Kd [3]	apparent Kd [4]
CUAGCUUGCACAGGAUAUAGGCUCGGAGCUUACAUGAGGAUCACCCAUGUAGUGCGAGUGAAGCACUAGAAGGGUGAUGGGUAG	–	–	40.4 nM	22.8 nM
UCGCCAGGUACAGGAUAUGUGGAUCAGUCAAGUAAUUUGCUGAACAUGAGGAUCACCCAUGUAUCACAGAAGGGUGCCUCAAAA	–	–	173 nM	8.41 nM
UGGUUUGGGCUAGAUGCACAGACAUGAGGAUCACCCAUGUCUGAGGAUAUGCGUCAACAUAGGCAGCAGAAGGCAGACAUUCGC	16.8 nM	30.5 nM	–	–
CGCACUUAUAGAGGAUAUGUUAAACAUGAGGAUCACCCAUGUGAUUUAGUAUCAAUAUUAGUGAAACAGAAGGCUAUUAGUGCG	13.3 nM	12.9 nM	–	–
CGUCGCUGUCGAGAGGAUAUGCGGUGGUGGACAUGAGGAUCACCCAUGUUAGCGAUAGCAUCACGGUAGAAGGCUCUUACGACUG	–	–	21.4 nM	20.6 nM
GGAGCACGCACAGGAUAUCCGGCGGCGCUCGUCGGAGAAGGGUGACAUGAGGAUCACCCAUGUACGUGCAACUCGGUUUGAGAG	–	–	105 nM	49.2 nM
GCUGCAUAGGCAGGAUAUGCAAUAAUUUGAAUAAAAUAUAACAAAUUAACAUGAGGAUCACCCAUGUAGAAGGGCCUGUGCAGU	17.5 nM	19.4 nM	–	–
GGAUCGAGUGUGAGGAUAUGCUGGUCCUUGGAUCAGCAGAAGGCACAUGAGGAUCACCCAUGUGAUAUCGAUCC	56.1 nM	541 nM	–	–
AAGUUUGUACGAGGAUAUCAGUUGUAUCUAAAUUCAACAUGAGGAUCACCCAUGUUGCAAUGGAGUGAGAAGGCGUGUGGGCAA	–	–	31.3 nM	22.8 nM
GGGCUCGGAGGAUAUACAUGAGGAUCACCCAUGUAGGGCUCGGGUAUUUCUGGGUCUUGUAGAAGGCUGGGUCU	21.3 nM	30 nM	–	–
GUGCUGCAGCUGUGCACGAGACAUGAGGAUCACCCAUGUGACAGAAGGGACUUGUUAAAGGUAGGUCAGGAUAUGUCUUAAAAG	–	–	107 nM	37.3 nM
CUUUAGUGAGGAUAUCAGUAGUAAUACAAUAGUAUUACUACUGAGAAGGCACAUGAGGAUCACCCAUGUUUCUC	31 nM	136 nM	–	–
AAAUCCGCUGAGGAUAUUAUGAGUGAGAGCUCAUGAGAAGGCGGUACAUGAGGAUCACCCAUGUCUAUGGGCAA	419 nM	292 nM	–	–
CUCAUUAGUCAGGAUAUCGUGUGGGUAAUUGUACGAGAAGGGACGACAUGAGGAUCACCCAUGUGGUCUUUGAG	71 nM	317 nM	–	–
UGAAUGUGAGGAUAUGGUGAGUAGUGCCUAAGCGCUGCUCACCAGAAGGCACAUGAGGAUCACCCAUGUACUUG	61.7 nM	192 nM	–	–
UUCAUCAGUGAAGGAUAUCUAUGUCCAACAUGAGGAUCACCCAUGUUGAGGAUUACCUAUGUGUAGGAGAAGGUCAAUAUAACU	–	–	6.79 nM	6.1 nM
AAUUUAAUACAUGAGGAUCACCCAUGUAAUACUAGUAAGAUCUAGGAUAUCAGCUCGUUUAGAGCUGAGAAGGAGAUCACAUGU	–	–	86.3 nM	26 nM
UCUCGUUUCGCAGGAUAUGCUGGUCGGUAAUAUACCGGCCACAUGAGGAUCACCCAUGUGCCACAGCAGAAGGGUGACACUAGA	–	–	634 nM	65.7 nM
UAUAUAUAGUAAGGAUAUGUAUAUAUUUCAUAAACAGAAGGUACUGACAUGAGGAUCACCCAUGUUUUAGUGUGGGCAUGUAGA	60.1 nM	83.8 nM	–	–
AGGCAGCAAGGAUAUACAUAAUUCCUACAAGUCAGCAUAGGACAUGAGGAUCACCCAUGUAGAAGGUGCAAAGA	24.1 nM	46.3 nM	–	–
GUCGUGUGAGGAUAUGAUUUUUCGGCGGGAUUGCGACUGCUUCAGAAGGCACAUGAGGAUCACCCAUGUAUGUC	10.7 nM	25.5 nM	–	–
